The values that follow come from PubChem BioAssay.

Activity calls are given as the source filed them.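 The calls were made as follows, unless noted: active = viability loss from added drug above about 55%, and viability with drug at most 40%, in both replicates (limit read from the data, passing the limit was not always enough); inconclusive = both conditions met in only one replicate; inactive = neither replicate meets both conditions.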

The nature of assay [1]: reducers of endogenous Her2 protein level, primary screen, SKBR3 breast tumor cells, AlphaScreen, ATP viability (AID 461;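 active = Her2 level under about 52% in both replicate screens, with viability over 70% of control, limit read from the data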;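 as to Her2 level: lower value means less Her2 protein in the cells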;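 as to viability: percent of carrier control wells set as 100% viability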). The following applies: 18-24 h, measured here: SKBR3 viability, ATP luminescence, at 10 µM. (In general: Alpha assays give light when donor and acceptor beads are brought close together.)
Assay [2] deals with Receptor tyrosine-protein kinase erbB-2 (Homo sapiens) (UniProt P04626). The description is as above. The following applies: 18-24 h, at 10 µM, stronger effect = lower value.
Receptor tyrosine-protein kinase erbB-2 (Homo sapiens), sequence (P04626 whole entry, looked up): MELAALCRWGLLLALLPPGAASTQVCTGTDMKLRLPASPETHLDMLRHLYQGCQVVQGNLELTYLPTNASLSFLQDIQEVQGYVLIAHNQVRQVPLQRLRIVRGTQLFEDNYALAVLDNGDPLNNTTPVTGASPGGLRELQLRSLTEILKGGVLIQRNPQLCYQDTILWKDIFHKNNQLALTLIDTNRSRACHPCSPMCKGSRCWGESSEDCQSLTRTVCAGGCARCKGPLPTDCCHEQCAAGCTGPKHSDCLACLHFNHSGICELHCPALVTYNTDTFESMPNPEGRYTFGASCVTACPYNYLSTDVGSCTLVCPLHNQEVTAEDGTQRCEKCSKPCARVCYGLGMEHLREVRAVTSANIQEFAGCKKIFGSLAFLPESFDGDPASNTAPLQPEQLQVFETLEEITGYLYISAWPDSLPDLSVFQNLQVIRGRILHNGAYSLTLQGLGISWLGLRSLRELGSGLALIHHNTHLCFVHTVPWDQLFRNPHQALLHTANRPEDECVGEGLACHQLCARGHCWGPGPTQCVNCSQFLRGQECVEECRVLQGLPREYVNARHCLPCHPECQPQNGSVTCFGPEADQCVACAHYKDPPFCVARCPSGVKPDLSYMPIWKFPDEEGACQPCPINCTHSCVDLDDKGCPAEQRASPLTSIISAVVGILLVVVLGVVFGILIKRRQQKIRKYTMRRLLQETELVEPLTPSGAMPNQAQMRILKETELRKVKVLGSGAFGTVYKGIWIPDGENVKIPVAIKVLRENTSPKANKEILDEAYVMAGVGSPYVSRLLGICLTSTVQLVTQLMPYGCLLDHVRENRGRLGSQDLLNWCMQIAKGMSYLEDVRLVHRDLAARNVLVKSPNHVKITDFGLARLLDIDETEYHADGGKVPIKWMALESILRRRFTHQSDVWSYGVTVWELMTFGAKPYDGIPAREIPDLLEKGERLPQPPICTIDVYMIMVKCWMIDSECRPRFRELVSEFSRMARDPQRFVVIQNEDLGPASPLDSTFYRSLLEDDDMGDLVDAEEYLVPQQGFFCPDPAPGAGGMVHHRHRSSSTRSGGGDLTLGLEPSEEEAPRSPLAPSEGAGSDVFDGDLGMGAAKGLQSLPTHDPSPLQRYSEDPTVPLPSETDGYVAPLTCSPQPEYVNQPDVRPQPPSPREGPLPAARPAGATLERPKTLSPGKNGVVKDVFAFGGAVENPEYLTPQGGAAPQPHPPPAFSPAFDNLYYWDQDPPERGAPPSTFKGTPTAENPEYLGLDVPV
A short description of assay [3]: SK-BR-3 cell growth inhibitors, pilot screen, 24 h, human (AID 572;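 active = viability at or below 10% of carrier control in both of two separate runs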;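 also: compound exposure lasted between 18 and 24 h rather than exactly 24 h; 100% = carrier-treated control wells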). The following applies: SK-BR-3 viability, CellTiter-Glo luminescence, at 10 µM, stronger effect = lower value. (In ATP-based viability assays light output follows the ATP content of the culture.)
Assay [4] is described as follows: HUVEC growth inhibition – cell-based, human, primary screen (AID 575;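 active = viability at or below 30% in both replicate assays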;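 also: 100% = median of untreated cell wells with 0.1% DMSO on each plate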). The following applies: HUVEC proliferation, CellTiter-Glo luminescence, 72 h; at 10 µM; stronger effect = lower value. The procedure, abridged:
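Test system: primary human umbilical vein endothelial cells. Quantity: 1250 cells/well. Compound: single 10 µM dose, 0.1% DMSO, from 5x medium stock. Timing: 72 h treatment at 37 °C. Detection: ATP-based CellTiter-Glo luminescent read. Benchmarks: vehicle and MePR control wells. Format: 384-well plates coated with collagen.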

A short description of assay [5]: growth inhibitors of H69AR lung tumor, primary screen, human, duplicate replicates (AID 580;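 active = viability at or under a set limit in both replicates, limit being median viability minus 3 SD, cut at about 48% in these data, passing the limit was not always enough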;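 also: 100% = mean luminescence of untreated wells and 0% = no signal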). The following applies: H69AR lung tumor cells viability, ATP luminescence, 72 h; at 10 µM; stronger effect = lower value.
Assay [6] in a line: reversal of MRP1-mediated doxorubicin resistance, pilot screen, H69AR cells, doxorubicin co-treatment (AID 601). The following applies: CellTiter-Glo, 72 h, at 10 µM; for differential viability (reversal): stronger effect = higher value.
A short description of assay [7]: 384-well plate pilot, post-Golgi transport modulator project, inhibition of yeast transport mutant growth (AID 636; in the data active = inhibition above about 31%). The following applies: absorbance 615 nm, about 18 h, stronger effect = higher value.
Assay [8] is described as follows: growth suppression of yeast trafficking mutant, preliminary HTS, modulators of trafficking downstream of Golgi apparatus project, 1536-format plate, OD 615 nm (AID 637; in the data active = inhibition above about 30%). The following applies: yeast transport mutant growth, absorbance 615 nm, 18 h; stronger effect = higher value.
[9] abbreviates: H69AR cells + 2 uM doxorubicin, measured here: viability with 2 uM doxorubicin, stronger effect = lower value.
The mark [10] stands for this setting: H69AR cells, compound alone cytotoxicity.

With `CCOC(=O)CC12CN3CN(C1)CC(CC(=O)OCC)(C3)C2=O`, the viability is 94% in assay [1]; 94% (inactive) in assay [3]; 89.1% (inactive) in assay [4]; 98.3% (inactive) in assay [5]; 94.7% in assay [6] (setting [9]); 98.3% in assay [6] (setting [10]). Moreover, the Her2 level in assay [2] was 86% (inactive). Besides, the differential viability (reversal) in assay [6] (H69AR cells + 2 uM doxorubicin) was 3.54% (inactive). In addition, the inhibition was -5.95% (inactive) in assay [7] and 0.49% (inactive) in assay [8].

`CN(C)CCCN1c2ccccc2CCc2ccccc21`: the viability in assay [1] is 105%; in assay [3], 105% (inactive); in assay [4], 81% (inactive); in assay [5], 77.7% (inactive); in assay [6] (setting [9]), 73.5%; in assay [6] (setting [10]), 77.7%. For the same molecule, the Her2 level in assay [2] was 104% (inactive). Moreover, the differential viability (reversal) in assay [6] (H69AR cells + 2 uM doxorubicin) was 4.16% (inactive).

Regarding `O=C(Nc1c(-c2ccccc2)nc2ccccn12)c1ccco1`, the viability in assay [1] was 95%; in assay [3] it was 95% (inactive); in assay [4], 109% (inactive); in assay [5], 103% (inactive); in assay [6] (setting [9]) it was 86.9%; in assay [6] (setting [10]), 103%. The Her2 level in assay [2] was 106% (inactive). For the same molecule, the differential viability (reversal) in assay [6] (H69AR cells + 2 uM doxorubicin) is 16.5% (inactive). The inhibition in assay [7] was -0.92% (inactive); in assay [8], -4.55% (inactive).

With `COC(=O)Cc1csc(N)n1`, the viability in assay [1] was 95%; in assay [3], 95% (inactive); in assay [4], 90.1% (inactive); in assay [5], 93% (inactive); in assay [6] (setting [9]), 88.2%; in assay [6] (setting [10]), 93%. Moreover, in assay [2], the Her2 level was 82.5% (inactive). Also, the differential viability (reversal) in assay [6] (H69AR cells + 2 uM doxorubicin) was 4.79% (inactive). In addition, the inhibition in assay [7] is 0.92% (inactive); in assay [8], -3.27% (inactive).

In the case of `COc1ccccc1OCC(O)COC(N)=O` (stereo not given), the viability in assay [1] is 93.5%; in assay [3], 93.5% (inactive); in assay [4], 90.5% (inactive); in assay [5], 99.9% (inactive); in assay [6] (setting [9]) it was 92%; in assay [6] (setting [10]), 99.9%. Moreover, the Her2 level in assay [2] is 96% (inactive). Also, in assay [6] (H69AR cells + 2 uM doxorubicin), the differential viability (reversal) was 7.94% (inactive).

Take `O=[n+]1c2c(n([O-])c3cc(F)c(N4CCCC4)cc31)CCC2`: the viability is 101% in assay [1]; 101% (inactive) in assay [3]; 90.6% (inactive) in assay [4]; 74% (inactive) in assay [5]; 68.4% in assay [6] (setting [9]); 74% in assay [6] (setting [10]). Besides, the Her2 level in assay [2] is 86.5% (inactive). Also, the differential viability (reversal) in assay [6] (H69AR cells + 2 uM doxorubicin) is 5.59% (inactive). Also, the inhibition is -2.57% (inactive) in assay [7] and 1.9% (inactive) in assay [8].

`COc1ccc(-c2coc3cc(O)cc(O)c3c2=O)cc1`: the viability in assay [1] was 118%; in assay [3] it was 118% (inactive); in assay [4] it was 84.2% (inactive); in assay [5] it was 68.8% (inactive); in assay [6] (setting [9]) it was 95.8%; in assay [6] (setting [10]), 68.8%. In assay [2], the Her2 level was 99% (inactive). In addition, in assay [6] (H69AR cells + 2 uM doxorubicin), the differential viability (reversal) was -27% (inactive).

Regarding `COc1ccc(S(=O)(=O)N2CCC(C(=O)c3ccc4c(c3)OCCO4)CC2)cc1`, the viability is 88.5% in assay [1]; 88.5% (inactive) in assay [3]; 61.7% (inactive) in assay [4]; 91.5% (inactive) in assay [5]; 84% in assay [6] (setting [9]); 91.5% in assay [6] (setting [10]). Further, the Her2 level in assay [2] was 108% (inactive). Further, in assay [6] (H69AR cells + 2 uM doxorubicin), the differential viability (reversal) was 7.49% (inactive). In addition, the inhibition in assay [7] was -1.95% (inactive); in assay [8] it was -8.69% (inactive).

Regarding `O=C(CCN1CCOCC1)Nc1cccc(Br)c1`, the viability in assay [1] was 100%; in assay [3], 100% (inactive); in assay [4], 78.9% (inactive); in assay [5], 92.9% (inactive); in assay [6] (setting [9]), 85.2%; in assay [6] (setting [10]) it was 92.9%. In addition, in assay [2], the Her2 level was 86% (inactive). Besides, the differential viability (reversal) in assay [6] (H69AR cells + 2 uM doxorubicin) was 7.72% (inactive). The inhibition was -5.47% (inactive) in assay [7] and -6.56% (inactive) in assay [8].

For `C[C@]12CC[C@@H]3c4ccc(O[C@@H]5O[C@H](C(=O)O)[C@@H](O)[C@H](O)[C@H]5O)cc4CC[C@H]3[C@@H]1C[C@@H](O)[C@@H]2O`, the viability in assay [1] is 102%; in assay [3], 102% (inactive); in assay [4] it was 89.5% (inactive); in assay [5] it was 102% (inactive); in assay [6] (setting [9]), 84.8%; in assay [6] (setting [10]) it was 102%. Further, the Her2 level in assay [2] is 92.5% (inactive). The differential viability (reversal) in assay [6] (H69AR cells + 2 uM doxorubicin) is 17.1% (inactive).

Turning to `CC(=O)[C@@]1(O)CC[C@H]2[C@@H]3CCC4=CC(=O)CC[C@]4(C)[C@H]3[C@@H](O)C[C@@]21C`, the viability in assay [1] was 97%; in assay [3] it was 97% (inactive); in assay [4] it was 94.8% (inactive); in assay [5] it was 99.5% (inactive); in assay [6] (setting [9]) it was 99.2%; in assay [6] (setting [10]), 99.5%. In addition, in assay [2], the Her2 level was 104% (inactive). In addition, the differential viability (reversal) in assay [6] (H69AR cells + 2 uM doxorubicin) is 0.36% (inactive).

`COc1ccc(/C=C(/C#N)c2cccnc2)cc1OC`: the viability is 92% in assay [1]; 92% (inactive) in assay [3]; 96.9% (inactive) in assay [4]; 103% (inactive) in assay [5]; 96.7% in assay [6] (setting [9]); 103% in assay [6] (setting [10]). In assay [2], the Her2 level is 97.5% (inactive). Besides, the differential viability (reversal) in assay [6] (H69AR cells + 2 uM doxorubicin) was 6.09% (inactive).

On to `CCOC(=O)[C@H](CCc1ccccc1)N[C@@H](C)C(=O)N1CCC[C@H]1C(=O)O`, for which the viability in assay [1] is 116%; in assay [3], 116% (inactive); in assay [4], 103% (inactive); in assay [5], 88.6% (inactive); in assay [6] (setting [9]) it was 97.4%; in assay [6] (setting [10]), 88.6%. The Her2 level in assay [2] is 100% (inactive). Besides, the differential viability (reversal) in assay [6] (H69AR cells + 2 uM doxorubicin) was -8.79% (inactive).

Regarding `Cn1c([N+](=O)[O-])cnc1COC(N)=O`, the viability in assay [1] was 108%; in assay [3], 108% (inactive); in assay [4], 102% (inactive); in assay [5], 102% (inactive); in assay [6] (setting [9]) it was 85.7%; in assay [6] (setting [10]), 102%. Also, the Her2 level in assay [2] was 105% (inactive). Besides, the differential viability (reversal) in assay [6] (H69AR cells + 2 uM doxorubicin) is 16.2% (inactive).

As for `C[C@]12CC[C@H]3[C@@H](CCC4=CC(=O)CC[C@@]43C)[C@@H]1CC[C@@H]2C(=O)CO`, the viability in assay [1] was 106%; in assay [3], 106% (inactive); in assay [4], 56.6% (inactive); in assay [5] it was 78.6% (inactive); in assay [6] (setting [9]) it was 94.9%; in assay [6] (setting [10]), 78.6%. Besides, the Her2 level in assay [2] is 90.5% (inactive). Further, in assay [6] (H69AR cells + 2 uM doxorubicin), the differential viability (reversal) was -16.3% (inactive).

Take `CC(=O)OCC(=O)[C@@]1(O)CC[C@H]2[C@@H]3CCC4=CC(=O)C=C[C@]4(C)[C@@]3(Cl)[C@@H](Cl)C[C@@]21C`: the viability was 114% in assay [1]; 114% (inactive) in assay [3]; 98.5% (inactive) in assay [4]; 97.4% (inactive) in assay [5]; 110% in assay [6] (setting [9]); 97.4% in assay [6] (setting [10]). Moreover, in assay [2], the Her2 level was 116% (inactive). The differential viability (reversal) in assay [6] (H69AR cells + 2 uM doxorubicin) was -13% (inactive).

Regarding `CC(=O)c1cc(Cl)ccc1OC(=O)c1ccco1`, the viability was 106% in assay [1]; 106% (inactive) in assay [3]; 95.3% (inactive) in assay [4]; 89.2% (inactive) in assay [5]; 92.5% in assay [6] (setting [9]); 89.2% in assay [6] (setting [10]). The Her2 level in assay [2] was 92.5% (inactive). Besides, the differential viability (reversal) in assay [6] (H69AR cells + 2 uM doxorubicin) is -3.25% (inactive). Moreover, the inhibition is -0.65% (inactive) in assay [7] and -4.43% (inactive) in assay [8].

As usually defined, the viability is a read-out of living cells in per cent, often relative to untreated cells. As a reminder, the inhibition is the relative decrease from the control value, in per cent.
